Experiments:
[1] = molecular target: Rho-associated protein kinase 2 (Homo sapiens) (UniProt O75116); experiment: Inhibition of ROCK2 assessed as residual activity at 10 uM by Cherenkov counting relative to control in presence of 20 uM ATP
Summary of the method: (§1)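 Single-concentration profiling at 10 μM in a 78-kinase panel. Kinase activity is expressed as a percentage of control assays run without compound.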

[2] = molecular target: Serine/threonine-protein kinase N2 (Homo sapiens) (UniProt Q16513); experiment: Inhibition of PRK2 assessed as residual activity at 10 uM by Cherenkov counting relative to control in presence of 5 uM ATP; summary of the method: as §1
[3] = molecular target: Calcium/calmodulin-dependent protein kinase kinase 1 (Homo sapiens) (UniProt Q8N5S9); experiment: Inhibition of CAMKKalpha assessed as residual activity at 10 uM by Cherenkov counting relative to control
Summary of the method: (§2)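 Single-point profiling at 10 µM in a panel of 78 protein kinases. Kinase activity is expressed as a percentage relative to control assays without compound.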

[4] = molecular target: Calcium/calmodulin-dependent protein kinase type 1 (Homo sapiens) (UniProt Q14012); experiment: Inhibition of CAMK1 assessed as residual activity at 10 uM by Cherenkov counting relative to control in presence of 50 uM ATP; summary of the method: as §2
[5] = molecular target: Serine/threonine-protein kinase Chk2 (Homo sapiens) (UniProt O96017); experiment: Inhibition of CHK2 assessed as residual activity at 10 uM by Cherenkov counting relative to control in presence of 20 uM ATP; summary of the method: as §2
[6] = molecular target: Serine/threonine-protein kinase PLK1 (Homo sapiens) (UniProt P53350); experiment: Inhibition of PLK1 assessed as residual activity at 10 uM by Cherenkov counting relative to control in presence of 5 uM ATP; summary of the method: as §1
[7] = molecular target: Aurora kinase C (Homo sapiens) (UniProt Q9UQB9); experiment: Inhibition of Aurora C assessed as residual activity at 10 uM by Cherenkov counting relative to control; summary of the method: as §2
[8] = molecular target: Tyrosine-protein kinase CSK (Homo sapiens) (UniProt P41240); experiment: Inhibition of CSK assessed as residual activity at 10 uM by Cherenkov counting relative to control in presence of 20 uM ATP; summary of the method: as §2
[9] = molecular target: Insulin-like growth factor 1 receptor (Homo sapiens) (UniProt P08069); experiment: Inhibition of IGF1R assessed as residual activity at 0.1 uM by Cherenkov counting relative to control in presence of 5 uM ATP
Summary of the method: (§3)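 Single-concentration screen at 0.1 µM across a panel of 76 protein kinases. Each kinase was run at an ATP concentration approximating its ATP Km. Results are % mean residual activity versus control assays without compound (n = 3 ± SD).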

[10] = Selectivity ratio of IC50 for recombinant CK1epsilon to IC50 for GST-fused rat CK1delta
[11] = molecular target: Dual specificity mitogen-activated protein kinase kinase 1 (Homo sapiens) (UniProt Q02750); experiment: Inhibition of MKK1 at 0.1 uM by Cherenkov counting in presence of 5 uM ATP
Summary of the method: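 Single-concentration selectivity screen at 0.1 μM against a panel of 76 protein kinases. Each kinase was run at an ATP level approximating its Km for ATP. Output is mean residual activity as % of the control assay without compound, n = 3 ± SD.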

[12] = molecular target: Mitogen-activated protein kinase 11 (Homo sapiens) (UniProt Q15759); experiment: Inhibition of p38beta assessed as residual activity at 0.1 uM by Cherenkov counting relative to control
Summary of the method: (§4)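 Single-concentration screen at 0.1 μM in a 76-kinase panel. ATP for each kinase was set near its Km for ATP. Residual activity is given as a percentage of control assays without compound, mean of n = 3 ± SD.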

[13] = molecular target: Ribosomal protein S6 kinase alpha-1 (Homo sapiens) (UniProt Q15418); experiment: Inhibition of RSK1 assessed as residual activity at 0.1 uM by Cherenkov counting relative to control; summary of the method: as §4
[14] = molecular target: Rho-associated protein kinase 2 (Homo sapiens) (UniProt O75116); experiment: Inhibition of ROCK2 assessed as residual activity at 0.1 uM by Cherenkov counting relative to control in presence of 20 uM ATP; summary of the method: as §4
[15] = molecular target: T1, Serine/threonine-protein kinase D1 (Homo sapiens) (UniProt Q15139); experiment: Inhibition of PKD1 assessed as residual activity at 0.1 uM by Cherenkov counting relative to control in presence of 50 uM ATP; summary of the method: as §4
T1 sequence (whole entry): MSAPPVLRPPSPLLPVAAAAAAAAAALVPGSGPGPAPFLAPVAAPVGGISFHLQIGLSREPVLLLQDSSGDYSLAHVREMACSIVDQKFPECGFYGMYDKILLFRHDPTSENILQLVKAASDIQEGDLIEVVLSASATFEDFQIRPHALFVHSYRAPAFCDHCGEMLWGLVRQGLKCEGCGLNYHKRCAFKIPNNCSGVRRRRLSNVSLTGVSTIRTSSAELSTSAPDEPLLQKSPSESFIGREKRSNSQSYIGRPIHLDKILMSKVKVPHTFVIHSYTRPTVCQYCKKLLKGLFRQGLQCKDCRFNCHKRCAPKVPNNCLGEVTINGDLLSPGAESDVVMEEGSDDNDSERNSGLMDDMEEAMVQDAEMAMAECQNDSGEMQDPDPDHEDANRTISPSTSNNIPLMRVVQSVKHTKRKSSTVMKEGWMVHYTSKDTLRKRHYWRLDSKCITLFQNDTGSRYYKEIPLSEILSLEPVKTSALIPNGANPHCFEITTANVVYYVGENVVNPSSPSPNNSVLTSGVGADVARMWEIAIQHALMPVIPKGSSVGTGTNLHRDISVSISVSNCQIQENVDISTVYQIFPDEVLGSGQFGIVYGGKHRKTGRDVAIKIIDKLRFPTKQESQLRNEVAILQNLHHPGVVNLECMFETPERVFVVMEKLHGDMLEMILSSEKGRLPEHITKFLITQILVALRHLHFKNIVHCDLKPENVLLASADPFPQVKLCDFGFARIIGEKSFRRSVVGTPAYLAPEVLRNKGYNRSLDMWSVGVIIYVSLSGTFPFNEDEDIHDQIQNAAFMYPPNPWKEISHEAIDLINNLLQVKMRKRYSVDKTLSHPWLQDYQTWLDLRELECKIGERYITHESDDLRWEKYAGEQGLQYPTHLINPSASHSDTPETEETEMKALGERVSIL

[16] = molecular target: Glycogen synthase kinase-3 beta (Homo sapiens) (UniProt P49841); experiment: Inhibition of GSK3-beta assessed as residual activity at 0.1 uM by Cherenkov counting relative to control in presence of 5 uM ATP; summary of the method: as §3
[17] = molecular target: Homeodomain-interacting protein kinase 2 (Homo sapiens) (UniProt Q9H2X6); experiment: Inhibition of HIPK2 assessed as residual activity at 0.1 uM by Cherenkov counting relative to control in presence of 5 uM ATP; summary of the method: as §3
Chain of Homeodomain-interacting protein kinase 2 (Homo sapiens) (Q9H2X6 whole entry, looked up): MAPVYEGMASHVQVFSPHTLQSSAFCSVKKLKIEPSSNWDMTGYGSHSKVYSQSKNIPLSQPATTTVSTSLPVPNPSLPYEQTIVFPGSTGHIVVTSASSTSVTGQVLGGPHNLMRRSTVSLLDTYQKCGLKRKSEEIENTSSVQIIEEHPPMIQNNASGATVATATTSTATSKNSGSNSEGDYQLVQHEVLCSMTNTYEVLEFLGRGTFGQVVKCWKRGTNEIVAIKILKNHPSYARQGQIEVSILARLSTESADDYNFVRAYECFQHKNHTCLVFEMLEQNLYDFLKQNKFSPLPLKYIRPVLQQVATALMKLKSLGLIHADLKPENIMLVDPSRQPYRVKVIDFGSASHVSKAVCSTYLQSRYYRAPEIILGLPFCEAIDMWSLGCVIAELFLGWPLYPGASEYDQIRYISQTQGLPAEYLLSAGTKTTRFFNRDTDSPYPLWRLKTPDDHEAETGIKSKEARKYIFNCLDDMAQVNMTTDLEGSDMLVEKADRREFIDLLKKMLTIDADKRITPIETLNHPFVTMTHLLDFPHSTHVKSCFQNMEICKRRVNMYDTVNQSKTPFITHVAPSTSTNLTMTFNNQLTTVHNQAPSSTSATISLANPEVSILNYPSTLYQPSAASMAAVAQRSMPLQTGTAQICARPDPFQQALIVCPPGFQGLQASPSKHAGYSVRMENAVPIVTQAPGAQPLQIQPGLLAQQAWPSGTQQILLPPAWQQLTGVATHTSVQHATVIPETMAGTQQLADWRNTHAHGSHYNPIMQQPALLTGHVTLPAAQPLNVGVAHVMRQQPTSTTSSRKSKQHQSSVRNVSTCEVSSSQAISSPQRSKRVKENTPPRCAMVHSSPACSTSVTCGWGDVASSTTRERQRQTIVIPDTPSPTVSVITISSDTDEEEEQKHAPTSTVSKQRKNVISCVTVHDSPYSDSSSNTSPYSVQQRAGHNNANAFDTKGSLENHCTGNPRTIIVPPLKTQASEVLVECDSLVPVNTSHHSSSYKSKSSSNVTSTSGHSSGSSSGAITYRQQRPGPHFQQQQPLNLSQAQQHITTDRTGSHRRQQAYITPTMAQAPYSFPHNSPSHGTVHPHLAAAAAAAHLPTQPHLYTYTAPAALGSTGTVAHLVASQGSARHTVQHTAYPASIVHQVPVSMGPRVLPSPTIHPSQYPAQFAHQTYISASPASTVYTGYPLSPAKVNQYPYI

Chain of Rho-associated protein kinase 2 (Homo sapiens) (O75116 whole entry, looked up): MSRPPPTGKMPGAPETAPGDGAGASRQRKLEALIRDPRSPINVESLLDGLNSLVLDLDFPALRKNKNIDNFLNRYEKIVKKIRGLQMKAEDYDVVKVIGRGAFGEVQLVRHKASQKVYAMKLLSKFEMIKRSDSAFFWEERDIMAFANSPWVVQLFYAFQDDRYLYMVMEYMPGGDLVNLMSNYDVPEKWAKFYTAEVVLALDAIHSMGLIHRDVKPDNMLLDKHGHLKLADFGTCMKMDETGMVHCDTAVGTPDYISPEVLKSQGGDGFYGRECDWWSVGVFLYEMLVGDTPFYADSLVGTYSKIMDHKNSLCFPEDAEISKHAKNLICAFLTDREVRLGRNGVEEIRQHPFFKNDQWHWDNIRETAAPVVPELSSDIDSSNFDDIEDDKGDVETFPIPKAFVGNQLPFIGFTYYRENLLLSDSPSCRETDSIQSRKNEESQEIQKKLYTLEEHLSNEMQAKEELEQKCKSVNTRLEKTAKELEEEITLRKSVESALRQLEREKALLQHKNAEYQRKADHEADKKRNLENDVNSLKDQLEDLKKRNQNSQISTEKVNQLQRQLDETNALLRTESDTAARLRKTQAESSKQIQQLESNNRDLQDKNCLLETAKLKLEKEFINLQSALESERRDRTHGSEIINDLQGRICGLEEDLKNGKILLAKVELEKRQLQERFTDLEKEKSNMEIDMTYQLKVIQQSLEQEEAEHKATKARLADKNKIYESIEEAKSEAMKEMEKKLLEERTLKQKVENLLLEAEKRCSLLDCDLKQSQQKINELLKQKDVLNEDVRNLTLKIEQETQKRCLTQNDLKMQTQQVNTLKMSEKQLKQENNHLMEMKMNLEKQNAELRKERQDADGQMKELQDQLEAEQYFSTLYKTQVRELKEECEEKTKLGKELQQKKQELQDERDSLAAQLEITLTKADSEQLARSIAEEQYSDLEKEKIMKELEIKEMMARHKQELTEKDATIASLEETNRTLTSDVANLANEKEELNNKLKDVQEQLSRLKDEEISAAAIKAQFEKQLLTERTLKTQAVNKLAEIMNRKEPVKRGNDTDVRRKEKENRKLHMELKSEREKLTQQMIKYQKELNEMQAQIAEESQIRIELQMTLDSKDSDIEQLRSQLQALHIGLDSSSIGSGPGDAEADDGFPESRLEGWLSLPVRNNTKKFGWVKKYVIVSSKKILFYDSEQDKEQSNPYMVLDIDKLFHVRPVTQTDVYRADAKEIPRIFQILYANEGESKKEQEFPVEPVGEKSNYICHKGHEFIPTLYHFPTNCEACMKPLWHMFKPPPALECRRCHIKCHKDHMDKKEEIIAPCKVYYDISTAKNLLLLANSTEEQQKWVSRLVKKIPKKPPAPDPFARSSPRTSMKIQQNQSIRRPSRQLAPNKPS
Chain of Calcium/calmodulin-dependent protein kinase type 1 (Homo sapiens) (Q14012 whole entry, looked up): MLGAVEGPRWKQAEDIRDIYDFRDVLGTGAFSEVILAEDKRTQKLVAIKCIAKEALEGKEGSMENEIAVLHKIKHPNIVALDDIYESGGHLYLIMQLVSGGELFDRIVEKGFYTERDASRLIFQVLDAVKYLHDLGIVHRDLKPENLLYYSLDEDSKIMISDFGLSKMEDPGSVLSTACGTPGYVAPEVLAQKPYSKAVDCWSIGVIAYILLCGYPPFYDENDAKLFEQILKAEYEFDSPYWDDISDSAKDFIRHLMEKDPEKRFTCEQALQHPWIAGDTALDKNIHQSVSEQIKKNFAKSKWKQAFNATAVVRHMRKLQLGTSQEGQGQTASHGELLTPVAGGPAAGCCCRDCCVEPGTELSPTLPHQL
Chain of Tyrosine-protein kinase CSK (Homo sapiens) (P41240 2-450 limits assumed): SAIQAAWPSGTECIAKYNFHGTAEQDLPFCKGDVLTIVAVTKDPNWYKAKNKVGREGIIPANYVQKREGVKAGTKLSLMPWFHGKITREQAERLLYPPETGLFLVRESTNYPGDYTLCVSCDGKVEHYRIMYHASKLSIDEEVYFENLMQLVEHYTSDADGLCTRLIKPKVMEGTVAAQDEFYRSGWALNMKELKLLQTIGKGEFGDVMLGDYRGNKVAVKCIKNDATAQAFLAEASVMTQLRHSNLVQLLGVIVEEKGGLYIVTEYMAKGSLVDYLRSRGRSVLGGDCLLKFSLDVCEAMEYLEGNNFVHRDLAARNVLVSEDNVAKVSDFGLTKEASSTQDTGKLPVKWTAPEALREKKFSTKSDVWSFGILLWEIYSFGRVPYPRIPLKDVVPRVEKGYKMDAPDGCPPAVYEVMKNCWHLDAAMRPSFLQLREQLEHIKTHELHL
Chain of Glycogen synthase kinase-3 beta (Homo sapiens) (P49841 whole entry, looked up): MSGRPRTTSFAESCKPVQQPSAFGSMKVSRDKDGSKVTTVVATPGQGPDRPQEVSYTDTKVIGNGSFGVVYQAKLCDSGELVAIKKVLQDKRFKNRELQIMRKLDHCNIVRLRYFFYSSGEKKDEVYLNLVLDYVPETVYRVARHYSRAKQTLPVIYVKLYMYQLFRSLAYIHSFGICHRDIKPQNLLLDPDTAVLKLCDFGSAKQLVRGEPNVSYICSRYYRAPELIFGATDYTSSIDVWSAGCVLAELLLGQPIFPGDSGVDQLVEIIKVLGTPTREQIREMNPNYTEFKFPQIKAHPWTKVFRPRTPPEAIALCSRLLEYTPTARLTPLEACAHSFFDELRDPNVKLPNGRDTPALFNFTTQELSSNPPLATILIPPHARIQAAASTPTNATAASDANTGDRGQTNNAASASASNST
Chain of Calcium/calmodulin-dependent protein kinase kinase 1 (Homo sapiens) (Q8N5S9 whole entry, looked up): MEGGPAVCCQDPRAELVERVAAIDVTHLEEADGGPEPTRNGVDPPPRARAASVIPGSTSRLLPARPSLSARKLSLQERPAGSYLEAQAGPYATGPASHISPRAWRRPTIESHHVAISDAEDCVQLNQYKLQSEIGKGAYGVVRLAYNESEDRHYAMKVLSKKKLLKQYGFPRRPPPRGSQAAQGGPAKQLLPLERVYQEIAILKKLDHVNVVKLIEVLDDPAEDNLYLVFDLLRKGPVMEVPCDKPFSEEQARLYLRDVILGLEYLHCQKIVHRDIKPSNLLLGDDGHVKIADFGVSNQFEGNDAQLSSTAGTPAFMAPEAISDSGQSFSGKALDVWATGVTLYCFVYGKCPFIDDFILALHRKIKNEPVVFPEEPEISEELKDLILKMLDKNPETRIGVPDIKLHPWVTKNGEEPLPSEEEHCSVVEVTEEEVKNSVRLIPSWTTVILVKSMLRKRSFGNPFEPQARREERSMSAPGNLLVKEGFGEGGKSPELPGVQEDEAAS
Chain of Ribosomal protein S6 kinase alpha-1 (Homo sapiens) (Q15418 whole entry): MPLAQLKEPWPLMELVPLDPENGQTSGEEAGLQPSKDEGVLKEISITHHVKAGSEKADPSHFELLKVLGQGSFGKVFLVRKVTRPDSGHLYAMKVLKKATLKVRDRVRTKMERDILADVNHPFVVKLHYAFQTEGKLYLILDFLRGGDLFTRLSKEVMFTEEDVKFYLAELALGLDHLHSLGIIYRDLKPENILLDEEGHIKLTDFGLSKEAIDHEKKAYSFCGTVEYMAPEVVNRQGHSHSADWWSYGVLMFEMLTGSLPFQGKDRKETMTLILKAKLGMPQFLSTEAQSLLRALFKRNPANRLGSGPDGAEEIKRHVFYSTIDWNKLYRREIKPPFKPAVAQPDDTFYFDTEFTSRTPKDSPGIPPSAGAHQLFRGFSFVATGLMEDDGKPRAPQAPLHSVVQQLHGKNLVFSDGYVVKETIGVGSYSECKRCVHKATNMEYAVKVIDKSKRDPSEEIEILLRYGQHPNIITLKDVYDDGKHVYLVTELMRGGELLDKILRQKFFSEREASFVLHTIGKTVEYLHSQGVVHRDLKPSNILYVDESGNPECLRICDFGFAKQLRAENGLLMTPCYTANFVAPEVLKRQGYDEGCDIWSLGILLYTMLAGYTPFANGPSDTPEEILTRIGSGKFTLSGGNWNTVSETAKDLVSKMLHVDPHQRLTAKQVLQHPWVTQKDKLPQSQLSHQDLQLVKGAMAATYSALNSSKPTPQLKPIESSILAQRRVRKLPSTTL

Activity [1] [%]	Activity [2] [%]	Activity [3] [%]	Activity [4] [%]	Activity [5] [%]	Activity [6] [%]	Activity [7] [%]	Activity [8] [%]	Activity [9] [%]	Ratio IC50 [10]	inhibition [11] [%]	Activity [12] [%]	Activity [13] [%]	Activity [14] [%]	Activity [15] [%]	Activity [16] [%]	Activity [17] [%]	Structure (SMILES)
77	98	103	76	109	93	35	95										CC(C)c1noc(-c2ccc(F)cc2)c1-c1ccncc1
76	88	91	75	104	104	110	87										CC(C)c1onc(-c2ccc(F)cc2)c1-c1ccncc1
								107	41	82	46	80	88	97	101	104	COc1ccc(/C=C/C(=O)Nc2cc(-c3[nH]c([S+](C)[O-])nc3-c3ccc(F)cc3)ccn2)c(OC)c1 (centres undefined)
								87	15	73	17	78	81	88	81	94	COc1ccc(/C=C/C(=O)Nc2cc(-c3[nH]c(SC)nc3-c3ccc(F)cc3)ccn2)c(OC)c1

Source: ChEMBL document CHEMBL1155278, “3,4-Diaryl-isoxazoles and -imidazoles as potent dual inhibitors of p38alpha mitogen activated protein kinase and casein kinase 1delta” (J Med Chem, 2009)
